OX1R antag-1 = human HCRTR1 antagonism; O43613; CHO/OX1R cells, Fluo-8 calcium fluorescence, orexin A; inhibition, % at 5 µM; hit rate 0.43% among 330,000;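 active means inhibition above its plate's threshold, mean inhibition of all tested compounds on the plate plus 3 SD, cut at about 37% in these data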;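 further: 0% = orexin A challenge wells and 100% = SB-334867-A antagonist wells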
TAAR1 antag = antagonists of human TAAR1. inhibition, % at 3 µM. hit rate 1.5% among 360,000. Q96RJ0. CHO RD-HGA16 TAAR1, Fluo-8 calcium fluorescence, antagonist;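 active means inhibition above a per-plate cutoff, the mean inhibition of test compounds on that plate plus 3 SD, cut at about 49% in these data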;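 further: 0% = DMSO plus EC80 beta-PEA response and 100% = DMSO alone without agonist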
Target sequence (Q96RJ0 whole entry, looked up): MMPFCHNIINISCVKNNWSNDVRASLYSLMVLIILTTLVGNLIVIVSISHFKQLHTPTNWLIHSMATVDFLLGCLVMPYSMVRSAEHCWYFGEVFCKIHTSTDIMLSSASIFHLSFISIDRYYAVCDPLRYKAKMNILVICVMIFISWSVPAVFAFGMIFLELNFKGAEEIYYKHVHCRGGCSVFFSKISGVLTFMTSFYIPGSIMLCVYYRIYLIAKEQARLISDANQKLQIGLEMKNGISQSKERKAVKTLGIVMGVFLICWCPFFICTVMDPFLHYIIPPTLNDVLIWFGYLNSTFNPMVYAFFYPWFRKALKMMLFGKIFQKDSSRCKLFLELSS
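Test system: CHO RD-HGA16 cells bearing hTAAR1 | Reagent: β-PEA, EC80 | Compound dosing: 3 µM, single point | Schedule: Dye loading 75 min at 37 °C, then 30 min room temperature | Signal: Calcium fluorescence with Fluo-8 | Evaluation: Percent inhibition of PEA-evoked calcium signal, max/basal emission ratio | Control set: DMSO-only wells and EC80 β-PEA-stimulated wells | Repeats: Singlicate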
OX1R antag-2 = antagonists of human orexin 1 receptor (OX1R); OX1R-expressing cells, FRET antagonist read-out; inhibition, % at 6.6 µM; hit rate 1.8% among 330,000; AID 485270; in the data active means inhibition mostly above about 38%, no sharp cut-off; inactive means mostly below about 40%;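 further: 0% = agonist challenge alone and 100% = reference antagonist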
GPR7 antagonist = human neuropeptides B/W receptor 1 antagonism; AID 1861; GPR7-expressing cells, fluorescence antagonist assay; inhibition, % at 4.4 µM; P48145; hit rate 1.1% among 290,000; in the data active means inhibition above about 16%, passing the limit was not always enough;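 further: cells stimulated with the agonist NPW; 0% = agonist with vehicle and 100% = vehicle without agonist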
Target sequence (P48145 whole entry, looked up): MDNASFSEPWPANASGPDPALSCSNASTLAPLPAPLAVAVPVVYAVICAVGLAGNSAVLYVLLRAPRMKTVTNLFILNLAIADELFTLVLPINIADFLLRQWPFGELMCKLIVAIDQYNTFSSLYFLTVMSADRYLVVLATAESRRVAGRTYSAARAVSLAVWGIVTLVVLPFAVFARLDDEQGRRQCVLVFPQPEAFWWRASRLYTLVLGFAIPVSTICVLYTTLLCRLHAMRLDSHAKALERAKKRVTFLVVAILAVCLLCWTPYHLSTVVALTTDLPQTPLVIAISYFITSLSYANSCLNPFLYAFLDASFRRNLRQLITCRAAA
CHO parental Ca = signal in parental CHO cells, OX1R antagonist counter-screen. hit rate 0.63% among 330,000. inhibition, % at 5.6 µM. AID 463079. parental CHO-K1, ATP-induced calcium, Fluo-8 fluorescence;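 active means inhibition above that plate's mean sample inhibition plus 3 SD, cut at about 26% in these data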;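 further: 0% = ATP-challenged DMSO wells and 100% = DMSO wells without ATP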
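Material: Parental CHO cells | Reagent: ATP | Compound dosing: Single nominal dose of 5.6 µM per compound | Detection: Intracellular calcium via Fluo-8 no-wash fluorescent dye | Read-out: % inhibition of ATP-induced calcium mobilization | Benchmarks: Low control ATP plus DMSO, high control DMSO only | Replicates: Singlicate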
TAAR1 ag = human TAAR1 agonism. activation, % at 3 µM. AID 624467. hit rate 0.99% among 360,000. CHO RD-HGA16 TAAR1, Fluo-8 calcium fluorescence; vehicle wells 0%, saturating PEA agonist 100%. Q96RJ0;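 active means activation above the mean activation of all test compounds in the run plus 3 SD, cut at about 38% in these data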
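System: CHO-derived RD-HGA16 cells with stable Gα16 and human TAAR1 / Times: 17-24 h plating, Fluo-8 75 min 37 °C, 30 min RT / Technique: calcium-sensitive Fluo-8 signal, excitation 470-495, emission 515-575 nm / Measure: % activation relative to PEA EC100 response / Benchmarks: DMSO and PEA EC100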
Active calls of the source: *; x = no result given. Hits are enriched below; roughly 4.6% of the tested compounds scored in any of these assays.

SMILES	OX1R antag-1	TAAR1 antag	OX1R antag-2	GPR7 antagonist	CHO parental Ca	TAAR1 ag
O=C(NCC1CC1)c1cc([N+](=O)[O-])cc([N+](=O)[O-])c1	-5	-3	54*	-8	-8	11
CC(C)NC(=S)NC(=O)c1ccc(Cl)cc1Cl	-32	-30	4	2	-19	6
Cc1nn(Cc2c(F)c(F)c(F)c(F)c2F)c(C)c1NC(=O)c1cccc(COc2ccccc2Cl)c1	-26	-5	1	-6	-23	3
COc1ccc(N(CC(=O)Nc2ccc(S(=O)(=O)N3CCOCC3)cc2)S(=O)(=O)c2ccc(F)cc2)cc1	-8	51*	0	-9	-9	20
CCCc1nc2sc3ccccc3c(=O)c2c(=O)n1Cc1ccc(OC)cc1	-26	-25	8	-9	-15	2
CC(C)CNC(=O)C1(C)CCCN1C(=O)c1c(Cl)cccc1Cl (stereo unspecified)	x	-14	x	x	x	1
COC(=O)c1ccc(Cn2c(C)c(C(=O)NCc3ccc([N+](=O)[O-])cc3)sc2=O)o1	x	38	x	x	x	21
O=C(CSc1nnc(Cc2ccccc2)n1-c1ccccc1)NNC(=O)Cc1ccccc1	-16	-12	57*	2	-13	24
Cc1ccc(NC(=S)N/N=C2\CCCCC2C)cc1 (stereo unspecified)	-23	12	8	-9	-12	-2
Cc1cc(=O)n(C)c(=O)n1CCCCCCOc1ccc([N+](=O)[O-])cc1	-12	x	6	-1	-4	x
NC(=O)/C(=C\c1ccc([N+](=O)[O-])o1)c1ccco1	x	-12	x	x	x	0
CCNC(=O)C1(C)CCCN(C(=O)c2ccnc(Cl)c2)C1 (stereo unspecified)	x	-30	x	x	x	18
COc1ccc(C(=O)Nc2cc3c(cc2OC)CCCC3)cc1Br	9	9	72*	-11	31*	13
Cc1ccc(S(=O)(=O)/N=C(/Nc2ccc([N+](=O)[O-])cc2[N+](=O)[O-])c2ccccc2)cc1	13	0	52*	x	13	0
COc1ccc(CCn2c(=N)c(C(=O)NCc3ccco3)cc3c(=O)n4ccccc4nc32)cc1	-8	17	47*	-2	2	3
CCCN1CCCCC(NC(=O)c2c(F)cccc2F)C1=O (stereo unspecified)	x	-1	x	x	x	4
O=C(COC(=O)c1n[nH]c2ccccc12)Nc1ccc(S(=O)(=O)N2CCCC2)cc1	29	45	35	17*	18	26
Nc1sccc1C(=O)NCCN1CCOCC1	x	-26	x	x	x	1
CCc1ccc(NC(=O)c2ccc(F)c(S(=O)(=O)N(CC)c3ccccc3)c2)cc1	0	59*	25	-18	34	6
O=C(O)CCC(=O)N1CCN(S(=O)(=O)c2cccs2)CC1	0	-12	0	-21	-1	0
COc1cccc(NC(=O)CN(C)C(=O)c2ccccc2OCC(=O)Nc2cccc(C(F)(F)F)c2)c1	-11	48	41	x	-21	15
C=C1C[C@@H]2C[C@@H]2CN(S(=O)(=O)c2ccc(C)cc2)[C@@H]1c1ccco1	x	9	x	x	x	1
COc1ccc(/C=C/C(=O)OCC(=O)NC2CCCC(C)C2C)c(OC)c1 (stereo unspecified)	4	-2	10	x	-15	-2
NS(=O)(=O)c1ccc(CCNC(=O)COC(=O)CCSc2ccc(Cl)cc2)cc1	-2	22	5	-9	-1	7
CCSCCc1nnc(NC(=O)Nc2cccc(C(F)(F)F)c2)s1	-19	-6	29	3	-10	26
SMILES	OX1R antag-1	TAAR1 antag	OX1R antag-2	GPR7 antagonist	CHO parental Ca	TAAR1 ag
Cc1cc(C)cc(NC(=O)CCNS(=O)(=O)c2cc(Br)cnc2N)c1	-13	13	65*	-2	-17	4
CCOc1ccc2cc(S(=O)(=O)n3ccnc3C)ccc2c1	-3	0	15	0	16	2
O=c1oc2c3c4c(cc2c(C(F)(F)F)c1CCN1CCOCC1)CCCN4CCC3	14	11	4	7	9	41*
CCOc1ccccc1NC(=O)CCSc1nc2n[nH]c(C)c2c(=N)n1-c1ccccc1Cl	-21	40	53*	-4	-25	7
CCC/C=C/c1ccc(CN2C(C)C(=O)N(Cc3cn(CC4CCCCC4)nn3)CCS2(=O)=O)cc1 (stereo unspecified)	x	-30	x	x	x	-1
O=C1CN(S(=O)(=O)c2ccc(Cl)cc2)CC(=O)N1CCc1ccccc1	-15	56*	15	0	-12	9
c1coc(CN(Cc2ccco2)c2ncnc3c2oc2ccccc23)c1	31	x	37	-12	36*	x
Cc1c(NC(=O)COC(=O)CSc2ccc(C(N)=O)cc2[N+](=O)[O-])c(=O)n(-c2ccccc2)n1C	2	-24	71*	7	-4	7
N#CC1=C(SCC(=O)Nc2cccc3cccnc23)NC(=O)C(C#N)C12CCCCC2 (stereo unspecified)	-1	30	39*	4	-9	12
CC(=O)c1sc(NC(=O)C2CCCN2S(=O)(=O)c2ccccc2F)nc1C (stereo unspecified)	37	-6	37*	x	-18	2
O=C(O)c1cccc(Nc2ccc([N+](=O)[O-])c3nonc23)c1	-25	6	34*	-5	-2	4
COc1cc2ccccc2cc1C(=O)Nc1nccs1	-9	40	64*	1	-22	6
COc1cccc2c1C(=O)c1c(O)c3c(c(O)c1C2=O)C[C@@](O)(C(=O)CO)C[C@@H]3O[C@H]1C[C@H](N)[C@H](O)[C@H](C)O1	27	12	44*	5	24	7
Nc1[nH]c(C(=O)c2ccccc2)c(-c2cccnc2)c1C(=O)c1ccccc1	x	-2	x	x	x	5
C=Cc1ccc(N=Cc2c(O)ccc3ccccc23)cc1	-37	-12	4	5	-16	4
O=C(Nc1cccc(Cl)c1)Nc1csc([N+](=O)[O-])c1	17	28	50*	14	62*	5
CCC(=O)Nc1nc(-c2ccc3c(c2)CC(C)N3S(C)(=O)=O)cs1 (stereo unspecified)	-25	43	55	-5	-19	10
O=C(Oc1ccc(NC2=C(Cl)C(=O)c3ccccc3C2=O)cc1)c1ccc([N+](=O)[O-])cc1	x	x	x	-8	x	x
Brc1ccc(CN2CCN(Cc3c[nH]c4ccccc34)CC2)cc1	5	10	-7	21	-6	38*
O=C(Nc1nc2c(s1)CN(Cc1ccccc1)CC2)c1c(F)cccc1F	-14	-6	3	-6	3	6

Screening data as filed in PubChem.
